Measurements taken from ChEMBL document CHEMBL4354873, “Rationally Designed Small-Molecule Inhibitors Targeting an Unconventional Pocket on the TLR8 Protein-Protein Interface” (J Med Chem, 2020).
Active and inactive are the calls of the source. No cut-off for these calls is given here.

How the values were obtained:
[1] = target: T1, Toll-like receptor 9 (Homo sapiens) (UniProt Q9NR96); assay: Inhibition of human TLR9 expressed in HEK-Blue cells assessed as inhibition of ODN2006-induced NF-kappaB activation at 20 uM measured after 24 hrs by quanti-blue based SEAP reporter gene assay; type: cell-based
T1 sequence (whole entry): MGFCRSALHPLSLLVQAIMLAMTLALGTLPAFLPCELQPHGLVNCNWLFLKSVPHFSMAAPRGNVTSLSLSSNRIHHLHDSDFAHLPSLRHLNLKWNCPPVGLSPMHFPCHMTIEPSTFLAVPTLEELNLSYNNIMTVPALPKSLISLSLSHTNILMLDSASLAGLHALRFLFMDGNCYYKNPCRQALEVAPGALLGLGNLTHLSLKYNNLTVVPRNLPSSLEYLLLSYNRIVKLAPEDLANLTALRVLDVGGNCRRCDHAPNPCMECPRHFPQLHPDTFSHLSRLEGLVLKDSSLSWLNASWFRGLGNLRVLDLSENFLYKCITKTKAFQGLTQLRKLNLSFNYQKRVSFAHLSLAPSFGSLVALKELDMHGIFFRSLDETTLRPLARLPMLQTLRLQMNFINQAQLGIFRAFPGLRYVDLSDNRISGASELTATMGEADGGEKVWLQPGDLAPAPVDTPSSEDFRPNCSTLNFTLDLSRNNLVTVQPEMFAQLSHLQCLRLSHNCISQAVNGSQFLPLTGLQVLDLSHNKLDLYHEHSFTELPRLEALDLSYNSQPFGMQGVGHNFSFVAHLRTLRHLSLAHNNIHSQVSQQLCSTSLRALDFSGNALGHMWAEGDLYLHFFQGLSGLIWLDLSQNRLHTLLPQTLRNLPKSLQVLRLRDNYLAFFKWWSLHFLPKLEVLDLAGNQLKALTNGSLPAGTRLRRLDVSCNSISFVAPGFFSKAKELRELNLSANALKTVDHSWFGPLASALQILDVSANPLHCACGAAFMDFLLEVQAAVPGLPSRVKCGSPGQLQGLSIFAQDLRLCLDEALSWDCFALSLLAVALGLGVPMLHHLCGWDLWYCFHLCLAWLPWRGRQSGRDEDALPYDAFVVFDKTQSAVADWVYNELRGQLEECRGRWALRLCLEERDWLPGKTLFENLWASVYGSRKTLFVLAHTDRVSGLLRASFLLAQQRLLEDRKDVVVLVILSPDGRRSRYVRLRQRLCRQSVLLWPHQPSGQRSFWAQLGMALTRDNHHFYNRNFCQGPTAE
Summary of the method: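 HEK-Blue SEAP format: 4 × 10⁴ cells/well in DMEM with ligand plus compound, 24 h at 37 °C. Supernatant mixed with QUANTI-Blue up to 1 h, then A620 read. Ligands: Pam3CSK4 100 ng/mL (TLR1/2), Pam2CSK4 100 ng/mL (TLR2/6), poly(I:C) 5 µg/mL (TLR3), LPS 20 ng/mL (TLR4), flagellin 50 ng/mL (TLR5), R848 1 µg/mL (TLR7), R848 2 µg/mL (TLR8), ODN2006 0.5 µM (TLR9). Mean ± s.d.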

[2] = target: T2, Toll-like receptor 8 (Homo sapiens) (UniProt Q9NR97); assay: Inhibition of TLR8 in human monocytes assessed as reduction in R848-induced p65 nuclear translocation up to 5 uM measured after 2 hrs by Western blot analysis; type: cell-based
T2 sequence (whole entry): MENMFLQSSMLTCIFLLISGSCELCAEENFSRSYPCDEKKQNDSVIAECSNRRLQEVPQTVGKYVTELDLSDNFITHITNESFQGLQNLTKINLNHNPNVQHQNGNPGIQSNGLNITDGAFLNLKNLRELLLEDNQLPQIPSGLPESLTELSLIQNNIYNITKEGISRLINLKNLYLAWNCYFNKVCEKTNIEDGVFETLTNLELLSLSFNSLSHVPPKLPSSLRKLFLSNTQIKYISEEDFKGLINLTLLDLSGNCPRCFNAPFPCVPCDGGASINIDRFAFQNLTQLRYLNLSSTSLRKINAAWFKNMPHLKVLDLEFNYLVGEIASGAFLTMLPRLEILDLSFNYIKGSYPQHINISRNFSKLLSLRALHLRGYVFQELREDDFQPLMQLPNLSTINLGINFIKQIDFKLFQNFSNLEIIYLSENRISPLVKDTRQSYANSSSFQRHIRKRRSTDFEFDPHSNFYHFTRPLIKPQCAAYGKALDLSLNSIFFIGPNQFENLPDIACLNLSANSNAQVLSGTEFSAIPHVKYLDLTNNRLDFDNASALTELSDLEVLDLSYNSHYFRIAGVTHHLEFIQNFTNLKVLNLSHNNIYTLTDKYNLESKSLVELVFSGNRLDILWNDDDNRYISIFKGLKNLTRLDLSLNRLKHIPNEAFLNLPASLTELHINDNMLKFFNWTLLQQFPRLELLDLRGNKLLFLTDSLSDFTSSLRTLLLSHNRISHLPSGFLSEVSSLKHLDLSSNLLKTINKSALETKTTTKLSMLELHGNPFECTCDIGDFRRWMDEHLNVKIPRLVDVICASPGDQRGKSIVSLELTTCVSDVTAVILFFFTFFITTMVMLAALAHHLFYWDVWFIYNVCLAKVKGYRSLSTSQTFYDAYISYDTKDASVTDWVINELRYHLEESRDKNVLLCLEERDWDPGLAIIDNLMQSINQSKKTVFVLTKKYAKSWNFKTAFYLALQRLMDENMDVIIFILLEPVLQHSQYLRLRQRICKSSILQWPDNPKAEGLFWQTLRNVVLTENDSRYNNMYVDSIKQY
Summary of the method: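 Monocyte cell lines, 2 × 10⁶/well, differentiated with PMA 100 ng/mL for 24 h. After washes, cells in unsupplemented RPMI received R848 1 µg/mL with varying compound concentrations for 2 h. Nuclear/cytoplasmic fractions extracted and resolved on 10% SDS-PAGE. Blots probed for p65, TRAF3 and p-IRAK4 (1:1000); lamin A/C (nuclear) and β-actin (cytoplasmic) as loading controls.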

- inhibition [1]: inactive
- inhibition [2]: Active
Structure (SMILES): CSc1nnc(CCCO)n1-c1cc(C)c(C)c(C)c1
